These results are taken from ChEMBL document CHEMBL2163301, “Substrates for efficient fluorometric screening employing the NAD-dependent sirtuin 5 lysine deacylase (KDAC) enzyme” (J Med Chem, 2012).

Assay [1] has as its target T1, NAD-dependent protein deacetylase sirtuin-1 (Homo sapiens) (UniProt Q96EB6).
T1 sequence (whole entry): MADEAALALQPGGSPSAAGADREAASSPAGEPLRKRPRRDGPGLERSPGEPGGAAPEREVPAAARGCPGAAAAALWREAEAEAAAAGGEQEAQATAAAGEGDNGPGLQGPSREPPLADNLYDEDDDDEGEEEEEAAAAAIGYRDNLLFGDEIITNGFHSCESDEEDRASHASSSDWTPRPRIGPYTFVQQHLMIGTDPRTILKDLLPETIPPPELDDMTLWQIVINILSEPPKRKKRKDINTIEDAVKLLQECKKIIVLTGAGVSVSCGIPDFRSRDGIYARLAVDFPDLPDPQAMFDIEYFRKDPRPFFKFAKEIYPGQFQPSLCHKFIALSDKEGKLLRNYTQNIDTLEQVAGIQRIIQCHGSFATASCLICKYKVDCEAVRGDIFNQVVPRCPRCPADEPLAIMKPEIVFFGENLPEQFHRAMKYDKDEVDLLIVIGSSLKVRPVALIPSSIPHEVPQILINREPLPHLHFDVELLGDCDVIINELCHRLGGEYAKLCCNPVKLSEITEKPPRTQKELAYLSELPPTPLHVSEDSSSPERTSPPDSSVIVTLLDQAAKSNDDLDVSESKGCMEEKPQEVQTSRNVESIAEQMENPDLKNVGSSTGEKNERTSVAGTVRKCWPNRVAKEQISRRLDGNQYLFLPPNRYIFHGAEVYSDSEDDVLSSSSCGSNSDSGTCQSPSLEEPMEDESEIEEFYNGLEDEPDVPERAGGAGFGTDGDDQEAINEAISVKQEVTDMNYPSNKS
The assay is described as follows: Activity of human full length SIRT1 enzyme at 50 uM after 1 hr by trypsin developer-based fluorescence assay. Put shortly: (§1)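 Acetylated substrates were each treated with commercial full-length His-tagged SIRT1 or truncated SIRT1-GST fusion, with NAD, in Tris-Cl pH 8.0 buffer containing BSA. End point: 1 h at 37 °C, then nicotinamide (2 mM)/trypsin (0.4 mg/mL) developer for 15–30 min at room temperature. Fluorescence read at ex 360/em 460 nm against no-enzyme control wells.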

Assay [2] concerns the target T1, NAD-dependent protein deacetylase sirtuin-1 (Homo sapiens). The assay is described as follows: Activity of human SIRT1 assessed as deacylation of compound at 50 uM after 1 hr by trypsin developer-based fluorescence assay. In outline: (§2)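 Recombinant sirtuin at 1 μg per 50 μL reaction, with SIRT1-GST fusion as the SIRT1 source. Fluorogenic substrate and NAD incubated in Tris-Cl buffer pH 8.0 with BSA (1 mg/mL) for 1 h at 37 °C. Developer with nicotinamide (2 mM) and trypsin (0.4 mg/mL) added, 15–30 min at room temperature. Fluorescence read at ex 360/em 460 nm and normalized to no-enzyme wells. At least two experiments in duplicate.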

Assay [3] addresses T2, NAD-dependent protein lipoamidase sirtuin-4, mitochondrial (Homo sapiens) (UniProt Q9Y6E7).
T2 sequence (whole entry): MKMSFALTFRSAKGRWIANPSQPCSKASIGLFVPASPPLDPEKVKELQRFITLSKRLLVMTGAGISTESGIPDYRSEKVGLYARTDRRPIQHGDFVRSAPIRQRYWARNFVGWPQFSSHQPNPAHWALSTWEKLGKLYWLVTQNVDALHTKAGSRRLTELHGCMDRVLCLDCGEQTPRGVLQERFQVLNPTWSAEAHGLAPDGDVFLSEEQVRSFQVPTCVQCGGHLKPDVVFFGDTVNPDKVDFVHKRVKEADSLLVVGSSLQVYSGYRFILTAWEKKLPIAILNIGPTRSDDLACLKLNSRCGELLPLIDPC
The assay is described as follows: Activity of recombinant human SIRT4 assessed as deacylation of compound at 50 uM after 1 hr by trypsin developer-based fluorescence assay. Put shortly:
as §2

The target of assay [4] is NAD-dependent protein deacylase sirtuin-5, mitochondrial (Homo sapiens) (UniProt Q9NXA8). Kind of assay: Activity of human SIRT5 assessed as deacylation of compound at 50 uM after 1 hr by trypsin developer-based fluorescence assay. Put shortly:
as §2

In assay [5] the target is T3, NAD-dependent protein deacetylase sirtuin-7 (Homo sapiens) (UniProt Q9NRC8).
T3 sequence (whole entry): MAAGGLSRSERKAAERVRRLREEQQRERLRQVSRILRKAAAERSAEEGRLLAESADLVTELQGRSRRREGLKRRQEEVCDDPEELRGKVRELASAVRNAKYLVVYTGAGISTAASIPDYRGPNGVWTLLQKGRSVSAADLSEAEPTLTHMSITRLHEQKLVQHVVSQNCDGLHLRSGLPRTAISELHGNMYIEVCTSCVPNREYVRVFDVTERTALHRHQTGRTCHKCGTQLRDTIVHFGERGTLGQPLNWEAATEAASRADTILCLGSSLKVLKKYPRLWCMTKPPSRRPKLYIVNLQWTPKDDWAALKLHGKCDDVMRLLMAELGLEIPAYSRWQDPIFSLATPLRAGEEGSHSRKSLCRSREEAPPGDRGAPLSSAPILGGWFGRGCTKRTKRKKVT
Kind of assay: Activity of recombinant human SIRT7 assessed as deacylation of compound at 50 uM after 1 hr by trypsin developer-based fluorescence assay. Put shortly: as §2

Assay [6] concerns the target T4, NAD-dependent protein deacetylase sirtuin-2 (Homo sapiens) (UniProt Q8IXJ6).
T4 sequence (whole entry): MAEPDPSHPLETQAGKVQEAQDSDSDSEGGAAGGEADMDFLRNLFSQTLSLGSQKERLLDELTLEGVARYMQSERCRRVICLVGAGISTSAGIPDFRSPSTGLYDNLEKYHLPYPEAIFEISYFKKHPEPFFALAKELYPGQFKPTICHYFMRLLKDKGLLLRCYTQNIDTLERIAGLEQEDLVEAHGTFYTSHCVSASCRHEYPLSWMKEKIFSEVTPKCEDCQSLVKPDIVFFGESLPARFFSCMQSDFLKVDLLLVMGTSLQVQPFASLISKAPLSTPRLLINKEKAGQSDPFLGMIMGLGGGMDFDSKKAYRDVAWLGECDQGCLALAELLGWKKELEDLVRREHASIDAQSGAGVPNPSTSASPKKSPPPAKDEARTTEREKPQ
Kind of assay: Activity of human SIRT2 assessed as deacylation of compound at 50 uM after 1 hr by trypsin developer-based fluorescence assay. Put shortly: as §2

The target of assay [7] is T5, NAD-dependent protein deacetylase sirtuin-3, mitochondrial (Homo sapiens) (UniProt Q9NTG7).
T5 sequence (whole entry): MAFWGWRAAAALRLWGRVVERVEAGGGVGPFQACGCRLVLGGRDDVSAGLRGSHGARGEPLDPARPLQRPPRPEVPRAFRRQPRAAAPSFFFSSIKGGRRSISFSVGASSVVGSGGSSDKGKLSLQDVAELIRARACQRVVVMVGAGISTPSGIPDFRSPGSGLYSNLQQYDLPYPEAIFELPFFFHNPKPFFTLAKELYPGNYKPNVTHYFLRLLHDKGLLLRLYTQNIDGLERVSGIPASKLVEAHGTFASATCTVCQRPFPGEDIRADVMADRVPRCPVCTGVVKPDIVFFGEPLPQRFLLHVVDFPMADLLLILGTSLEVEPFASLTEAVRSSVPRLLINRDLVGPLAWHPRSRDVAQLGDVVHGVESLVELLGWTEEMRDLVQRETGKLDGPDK
Kind of assay: Activity of human SIRT3 assessed as deacylation of compound at 50 uM after 1 hr by trypsin developer-based fluorescence assay. In outline:
as §2

The target in assay [8] is NAD-dependent protein deacylase sirtuin-6 (Homo sapiens) (UniProt Q8N6T7). Kind of assay: Activity of human SIRT6 assessed as deacylation of compound at 50 uM after 1 hr by trypsin developer-based fluorescence assay. Put shortly: as §2
NAD-dependent protein deacylase sirtuin-6 (Homo sapiens), sequence (Q8N6T7 whole entry, the tested form may be a part): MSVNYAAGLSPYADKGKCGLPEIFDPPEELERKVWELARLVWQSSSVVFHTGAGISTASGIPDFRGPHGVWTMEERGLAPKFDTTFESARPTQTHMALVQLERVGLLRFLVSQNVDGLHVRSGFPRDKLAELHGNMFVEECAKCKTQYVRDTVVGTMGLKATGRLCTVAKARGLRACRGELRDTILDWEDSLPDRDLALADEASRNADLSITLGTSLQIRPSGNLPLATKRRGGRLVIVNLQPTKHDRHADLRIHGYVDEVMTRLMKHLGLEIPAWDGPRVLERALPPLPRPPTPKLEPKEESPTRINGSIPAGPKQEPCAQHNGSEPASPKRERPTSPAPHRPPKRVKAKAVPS
In assay [9] the target is T1, NAD-dependent protein deacetylase sirtuin-1 (Homo sapiens). Kind of assay: Activity of human truncated SIRT1-GST fusion protein at 50 uM after 1 hr by trypsin developer-based fluorescence assay. In outline: as §1
In assay [10] the target is NAD-dependent protein deacylase sirtuin-5, mitochondrial (Homo sapiens) (UniProt Q9NXA8). Kind of assay: Activity of human SIRT5 assessed as decrotonylation of compound at 50 uM after 1 hr by trypsin developer-based fluorescence assay. Put shortly: as §2
NAD-dependent protein deacylase sirtuin-5, mitochondrial (Homo sapiens), sequence (Q9NXA8 37-310 limits assumed): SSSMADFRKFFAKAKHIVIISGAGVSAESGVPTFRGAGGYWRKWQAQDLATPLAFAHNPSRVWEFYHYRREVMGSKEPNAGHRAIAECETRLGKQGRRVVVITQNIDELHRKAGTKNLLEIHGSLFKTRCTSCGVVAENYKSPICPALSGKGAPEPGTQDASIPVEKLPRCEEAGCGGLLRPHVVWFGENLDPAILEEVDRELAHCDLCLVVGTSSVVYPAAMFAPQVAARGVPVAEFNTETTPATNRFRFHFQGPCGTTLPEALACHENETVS
Assay [11] addresses T4, NAD-dependent protein deacetylase sirtuin-2 (Homo sapiens). The assay is described as follows: Activity of human SIRT2 assessed as decrotonylation of compound at 50 uM after 1 hr by trypsin developer-based fluorescence assay. Put shortly:
as §2

The target of assay [12] is NAD-dependent protein deacylase sirtuin-6 (Homo sapiens) (UniProt Q8N6T7). Kind of assay: Activity of human SIRT6 assessed as decrotonylation of compound at 50 uM after 1 hr by trypsin developer-based fluorescence assay. Put shortly: as §2
For assay [13], the target named is T1, NAD-dependent protein deacetylase sirtuin-1 (Homo sapiens). The assay is described as follows: Activity of human SIRT1 assessed as decrotonylation of compound at 50 uM after 1 hr by trypsin developer-based fluorescence assay. In outline: as §2
Assay [14] has as its target T5, NAD-dependent protein deacetylase sirtuin-3, mitochondrial (Homo sapiens). The assay is described as follows: Activity of human SIRT3 assessed as decrotonylation of compound at 50 uM after 1 hr by trypsin developer-based fluorescence assay. Put shortly: as §2

Counter-ions that a name gives are not always drawn. The source made the active and inactive calls. The rule behind the calls is not given here. *1 amine or outer side, *2 acyl side, *3 side chain or, on linkers, in order; H or OH if unused. Where a SMILES comes first, the peptide text is derived from it. The star is where a group is joined. AMC = Cc1cc(=O)oc2cc(N*)ccc12; Suc = O=C(CCC(=O)[*:2])[*:1]; Tfa = O=C(C(F)(F)F)*

As to `CC(=O)NCCCC[C@H](NC(=O)[C@H](CCCCN)NC(=O)[C@H](Cc1cnc[nH]1)NC(=O)[C@H](CCCNC(=N)N)NC(C)=O)C(=O)Nc1ccc2c(C)cc(=O)oc2c1` (Ac-RHKK(Ac)-{AMC}), the outcome in [1], in assay [3], in assay [4], in assay [5], in [8] and in [9] was inactive. In addition, the result in assay [2], in assay [6] and in [7] was Active.

Regarding `CC(=O)NCCCC[C@H](NC(=O)CNC(=O)[C@H](CC(C)C)NC(C)=O)C(=O)Nc1ccc2c(C)cc(=O)oc2c1` (Ac-Leu-Gly-Lys(Ac)-{AMC}), the outcome in assay [1], in [3], in assay [4], in [5], in [8] and in assay [9] was inactive. Further, the result in [2], in assay [6] and in assay [7] was Active.

As for `CC(=O)NCCCC[C@H](NC(C)=O)C(=O)Nc1ccc2c(C)cc(=O)oc2c1`, the outcome in assay [1], in assay [3], in assay [4], in assay [5], in assay [8] and in assay [9] was inactive. The outcome in assay [2], in assay [6] and in [7] was Active.

On to `C/C=C/C(=O)NCCCC[C@H](NC(=O)CNC(=O)[C@H](CC(C)C)NC(C)=O)C(=O)Nc1ccc2c(C)cc(=O)oc2c1`, for which the result in assay [10], in assay [11], in [12], in assay [13] and in assay [14] was inactive.

As to `CC(=O)N[C@@H](CC(C)C)C(=O)NCC(=O)N[C@@H](CCCCNC(=O)CCC(=O)O)C(=O)Nc1ccc2c(C)cc(=O)oc2c1` (Ac-Leu-Gly-Lys(Suc)-{AMC}), the outcome in [3], in assay [5] and in assay [8] was inactive. Also, the outcome in assay [4] was Active.

For the compound `CC(=O)NCCCC[C@H](NC(=O)[C@H](CCCNC(=N)N)NC(=O)[C@H](C)NC(=O)[C@@H](NC(C)=O)[C@H](C)O)C(=O)Nc1ccc2c(C)cc(=O)oc2c1`, the outcome in assay [1], in [2], in [6], in assay [7] and in assay [9] was Active. Further, the outcome in assay [3], in assay [4], in [5] and in assay [8] was inactive.

In the case of `CC(=O)N[C@@H](CC(C)C)C(=O)NCC(=O)N[C@@H](CCCCNC(=O)C(F)(F)F)C(=O)Nc1ccc2c(C)cc(=O)oc2c1` (Ac-Leu-Gly-Lys(Tfa)-{AMC}), the result in assay [10], in assay [11], in [12] and in assay [14] was inactive. In assay [13], the outcome was Active.

In the case of `CC(=O)NCCCC[C@H](NC(=O)[C@H](CCCCNC(C)=O)NC(=O)[C@H](Cc1cnc[nH]1)NC(=O)[C@H](CCCNC(=N)N)NC(C)=O)C(=O)Nc1ccc2c(C)cc(=O)oc2c1` (Ac-RHK(Ac)K(Ac)-{AMC}), the result in assay [1], in assay [3], in assay [4], in [5], in assay [8] and in assay [9] was inactive. For the same compound, the outcome in [2], in [6] and in assay [7] was Active.

Turning to `CC(=O)NCCCC[C@H](NC(=O)[C@H](CCCCN)NC(=O)[C@@H]1CCCN1C(=O)[C@H](CCC(N)=O)NC(C)=O)C(=O)Nc1ccc2c(C)cc(=O)oc2c1` (Ac-QPKK(Ac)-{AMC}), the result in [1], in assay [3], in assay [4], in assay [5], in assay [8] and in [9] was inactive. Further, the result in assay [2], in assay [6] and in assay [7] was Active.
